Laboratory results reported in ChEMBL document CHEMBL4619723, “New CDK8 inhibitors as potential anti-leukemic agents - Design, synthesis and biological evaluation” (Bioorg Med Chem, 2020).

What was measured:
[1] = biological target: Serine/threonine-protein kinase 32C (Homo sapiens) (UniProt Q86UX6); test: Inhibition of biotinylated ligand binding to wild-type human partial length YANK3 (M68 to G486 residues) expressed in bacterial expression system at 50 nM measured after 1 hr by kinomescan assay relative to control
Sequence of Serine/threonine-protein kinase 32C (Homo sapiens) (Q86UX6 whole entry, the tested form may be a part): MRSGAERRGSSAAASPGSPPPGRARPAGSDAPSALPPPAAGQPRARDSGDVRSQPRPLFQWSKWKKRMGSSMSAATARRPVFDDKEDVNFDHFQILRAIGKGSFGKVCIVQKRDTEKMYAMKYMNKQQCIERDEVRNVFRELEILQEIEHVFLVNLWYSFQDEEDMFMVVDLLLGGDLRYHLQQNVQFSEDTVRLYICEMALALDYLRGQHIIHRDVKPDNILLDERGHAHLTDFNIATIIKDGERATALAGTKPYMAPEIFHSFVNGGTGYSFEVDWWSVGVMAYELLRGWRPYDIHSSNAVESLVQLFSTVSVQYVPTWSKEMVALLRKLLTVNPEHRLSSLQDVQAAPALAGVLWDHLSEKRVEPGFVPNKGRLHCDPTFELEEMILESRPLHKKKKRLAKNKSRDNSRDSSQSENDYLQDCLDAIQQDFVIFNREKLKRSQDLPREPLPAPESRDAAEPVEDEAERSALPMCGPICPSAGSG
Summary of the method: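 Kinase-tagged T7 phage was grown in an E. coli BL21-derived host at 32 °C until lysis, and the lysate was clarified. Kinase was bound to streptavidin beads carrying a biotinylated ligand, with test compound at 50 nM (final DMSO), in binding buffer for 1 h at rt. Bound kinase was eluted and quantified by qPCR. Result is POC relative to the DMSO (100%) and control-compound (0%) references.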

[2] = Selectivity ratio of EC50 for rat H9c2 cells to EC50 for human MOLM13 cells; type: toxicity; conditions: H9c2 cells versus MOLM13 cells, read-out: Ratio EC50
[3] = biological target: Serine/threonine-protein kinase RIO2 (Homo sapiens) (UniProt Q9BVS4); test: Inhibition of biotinylated ligand binding to wild-type human partial length RIOK2 (M1 to D313 residues) expressed in mammalian expression system at 50 nM measured after 1 hr by kinomescan assay relative to control
Sequence of Serine/threonine-protein kinase RIO2 (Homo sapiens) (Q9BVS4 whole entry, looked up, the tested form may be a part): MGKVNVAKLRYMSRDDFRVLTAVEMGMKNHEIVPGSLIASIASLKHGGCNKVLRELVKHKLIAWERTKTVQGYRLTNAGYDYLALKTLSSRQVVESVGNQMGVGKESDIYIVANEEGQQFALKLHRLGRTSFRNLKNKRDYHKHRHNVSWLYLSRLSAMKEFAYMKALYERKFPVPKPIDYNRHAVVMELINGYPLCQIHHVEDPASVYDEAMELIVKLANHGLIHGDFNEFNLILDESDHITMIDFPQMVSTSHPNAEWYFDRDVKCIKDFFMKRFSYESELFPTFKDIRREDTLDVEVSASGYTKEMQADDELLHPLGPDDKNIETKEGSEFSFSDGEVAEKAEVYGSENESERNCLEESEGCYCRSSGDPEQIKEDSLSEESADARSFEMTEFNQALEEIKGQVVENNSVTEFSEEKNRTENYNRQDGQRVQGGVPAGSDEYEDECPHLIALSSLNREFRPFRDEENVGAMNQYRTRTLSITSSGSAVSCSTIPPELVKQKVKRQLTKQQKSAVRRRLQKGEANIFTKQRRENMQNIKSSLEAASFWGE
Summary of the method: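 Competition binding: kinase was bound to streptavidin beads carrying a biotinylated ligand, with test compound at 50 nM, in 20% SeaBlock, 0.17x PBS, 0.05% Tween 20 and 6 mM DTT for 1 h at rt with shaking. After washing, kinase was eluted with 0.5 μM free ligand and quantified by qPCR. Result is POC relative to the DMSO (100%) and control-compound (0%) references.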

Work on `CN(C)[C@@H]1CC[C@@]2(C)[C@@H](CC[C@@H]3[C@@H]2CC[C@]2(C)C(c4cccc5cnccc45)=CC[C@@H]32)C1` yielded an inhibition [1] of over 80%, a selectivity ratio [2] of 3 to 4 and an inhibition [3] of over 80%.
